Laboratory results reported in ChEMBL document CHEMBL3616442, “Unconventional Knoevenagel-type indoles: Synthesis and cell-based studies for the identification of pro-apoptotic agents” (Eur J Med Chem, 2015).

Experiments:
NCI-H460 = assay: Growth inhibition of human NCI-H460 cells after 48 hrs by sulforhodamine B assay; assay type: functional; settings: NCI-H460, 48 h
Method in brief: (§1)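 NCI 60-cell-line screen. Compounds tested at five 10-fold dilutions from 10^-4 to 10^-8 M. Cells exposed for the last 48 h of a 72 h incubation, growth estimated by sulforhodamine B protein assay. GI50 is the concentration giving 50% growth inhibition. Values beyond the tested range are expressed as greater or lesser than the extreme concentration.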

DU-145 = assay: Cytotoxicity against human DU145 cells after 96 hrs by MTT assay; assay type: functional, cell-based; settings: DU-145, 96 h
Method in brief: (§2)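 ATCC cell lines, mycoplasma-free by Hoechst staining. Haematological lines in RPMI-1640, solid-tumour and normal fibroblast lines in their own media, all with 10% FCS and antibiotics, at 37 °C in 5% CO₂. Compounds added as serial dilutions from a 100 mM DMSO stock diluted in medium. Viability by MTT after 96 h at 37 °C. Mean ± SD of three independent determinations.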

[1] = Growth inhibition of human HCC2998 cells after 48 hrs by sulforhodamine B assay; assay type: functional; settings: HCC 2998, 48 h; method in brief: as §1
HepG2 = assay: Cytotoxicity against human HepG2 cells after 96 hrs by MTT assay; assay type: functional, cell-based; settings: HepG2, 96 h; method in brief: as §2
NCI-H322M = assay: Growth inhibition of human NCI-H322M cells after 48 hrs by sulforhodamine B assay; assay type: functional; method in brief: as §1
NCI-H522 = assay: Growth inhibition of human NCI-H522 cells after 48 hrs by sulforhodamine B assay; assay type: functional; settings: NCI-H522, 48 h; method in brief: as §1
CCRF-CEM = assay: Cytotoxicity against human CCRF-CEM cells after 96 hrs by MTT assay; assay type: functional, cell-based; method in brief: as §2
OVCAR-8 = assay: Growth inhibition of human OVCAR8 cells after 48 hrs by sulforhodamine B assay; assay type: functional; settings: OVCAR-8, 48 h
MDA-MB-231 = assay: Growth inhibition of human MDA-MB-231 cells after 48 hrs by sulforhodamine B assay; assay type: functional; settings: MDA-MB-231, 48 h; method in brief: as §1
[2] = Growth inhibition of human COLO205 cells after 48 hrs by sulforhodamine B assay; assay type: functional; settings: COLO 205, 48 h; method in brief: as §1
CCRF-SB = assay: Cytotoxicity against human CCRF-SB cells after 96 hrs by MTT assay; assay type: functional, cell-based; method in brief: as §2
[3] = Cytotoxicity against human SKMES1 cells after 96 hrs by MTT assay; assay type: functional, cell-based; settings: SK-MES-1, 96 h; method in brief: as §2
SK-MEL-28 [4] = assay: Cytotoxicity against human SK-MEL-28 cells after 96 hrs by MTT assay; assay type: functional, cell-based; settings: SK-MEL-28, 96 h; method in brief: as §2
[5] = Cytotoxicity against human CRL7065 cells after 96 hrs by MTT assay; assay type: cell-based; settings: CRL-7065, 96 h; method in brief: as §2
MCF7 = assay: Cytotoxicity against human MCF7 cells after 96 hrs by MTT assay; assay type: functional, cell-based; settings: MCF7, 96 h; method in brief: as §2
SW-620 = assay: Growth inhibition of human SW620 cells after 48 hrs by sulforhodamine B assay; assay type: functional; settings: SW-620, 48 h
WIL2-NS = assay: Cytotoxicity against human WIL2-NS cells after 96 hrs by MTT assay; assay type: functional, cell-based; method in brief: as §2
MDA-MB-435 = assay: Growth inhibition of human MDA-MB-435 cells after 48 hrs by sulforhodamine B assay; assay type: functional; settings: MDA-MB-435, 48 h; method in brief: as §1
SNB-75 = assay: Growth inhibition of human SNB75 cells after 48 hrs by sulforhodamine B assay; assay type: functional; settings: SNB-75, 48 h
[6] = Growth inhibition of human Hs 578T cells after 48 hrs by sulforhodamine B assay; assay type: functional; method in brief: as §1
SK-MEL-28 [7] = assay: Growth inhibition of human SK-MEL-28 cells after 48 hrs by sulforhodamine B assay; assay type: functional; settings: SK-MEL-28, 48 h
HT-29 = assay: Growth inhibition of human HT-29 cells after 48 hrs by sulforhodamine B assay; assay type: functional; settings: HT-29, 48 h; method in brief: as §1
NCI-H23 = assay: Growth inhibition of human NCI-H23 cells after 48 hrs by sulforhodamine B assay; assay type: functional; settings: NCI-H23, 48 h; method in brief: as §1
IGROV-1 = assay: Growth inhibition of human IGROV1 cells after 48 hrs by sulforhodamine B assay; assay type: functional; settings: IGROV-1, 48 h; method in brief: as §1
SF-268 = assay: Growth inhibition of human SF268 cells after 48 hrs by sulforhodamine B assay; assay type: functional; settings: SF-268, 48 h
MRC5 = assay: Cytotoxicity against human MRC5 cells after 96 hrs by MTT assay; assay type: cell-based; settings: MRC5, 96 h; method in brief: as §2
A498 = assay: Growth inhibition of human A498 cells after 48 hrs by sulforhodamine B assay; assay type: functional; settings: A498, 48 h; method in brief: as §1

| Compound | GI50 (NCI-H460) [µM] | GI50 [1] [µM] | GI50 (NCI-H322M) [µM] | GI50 (NCI-H522) [µM] | GI50 (OVCAR-8) [µM] | GI50 (MDA-MB-231) [µM] | GI50 [2] [µM] | GI50 (SW-620) [µM] | GI50 (MDA-MB-435) [µM] | GI50 (SNB-75) [µM] | GI50 [6] [µM] | GI50 (SK-MEL-28 [7]) [µM] | GI50 (HT-29) [µM] | GI50 (NCI-H23) [µM] | GI50 (IGROV-1) [µM] | GI50 (SF-268) [µM] | GI50 (A498) [µM] | also measured |
| --- | --- | --- | --- | --- | --- | --- | --- | --- | --- | --- | --- | --- | --- | --- | --- | --- | --- | --- |
| COc1ccc(-c2[nH]c3ccc(OC)cc3c2/C=C(\C#N)S(=O)(=O)c2ccccc2)cc1 | 0.687 | 2 | 4.3 | 1.7 | 3.1 | 1.4 | 0.396 | 0.54 | 0.276 | 0.612 | 0.538 | 0.787 | 0.435 | 0.946 | 10.6 | 1.6 | – | EC50 (DU-145): 3 µM; EC50 (HepG2): 6.4 µM; EC50 (CCRF-CEM): 0.3 µM; EC50 (CCRF-SB): 0.3 µM; EC50 [3]: > 100 µM; EC50 (SK-MEL-28 [4]): > 100 µM; EC50 [5]: > 100 µM; EC50 (MCF7): 40 µM; EC50 (WIL2-NS): 0.5 µM; EC50 (MRC5): 22 µM |
| N#C/C(=C\c1c(-c2ccccc2)[nH]c2ccccc12)S(=O)(=O)c1ccccc1 | 2.7 | 10.9 | 9.2 | 4.6 | 6 | 3.8 | 1.4 | 0.57 | 0.288 | 1.7 | 23.6 | 8.3 | 0.595 | 4.7 | 3.3 | 4.5 | 11 | – |
| N#CC(C#N)=Cc1c(-c2ccccc2)[nH]c2ccccc12 | 2.1 | 10.4 | 11.4 | 9.6 | 6 | 1.8 | 1.8 | 0.539 | 0.246 | 2 | 2.3 | 5.1 | 0.526 | 4.7 | 0.757 | 13.4 | 3 | – |
| CC(=O)/C(=C\c1c(-c2ccccc2)[nH]c2ccccc12)S(=O)(=O)c1ccccc1 | 1.1 | 1.4 | 6.1 | 1.3 | 2.5 | 1.7 | 1.7 | 0.778 | 0.295 | 1.7 | 5 | 2 | 0.589 | 1.6 | 1.5 | 3.4 | 2 | – |
| COc1ccc2[nH]c(-c3ccccc3)c(/C=C(\C#N)S(=O)(=O)c3ccccc3)c2c1 | 4.6 | 18.7 | 30.1 | 4 | 7.8 | 7.5 | 7.4 | 4 | 1.1 | 5.9 | 7.6 | 6.1 | 3.5 | 8 | 4.8 | 13.3 | 9.3 | EC50 (DU-145): 10 µM; EC50 (HepG2): 9.6 µM; EC50 (CCRF-CEM): 1.5 µM; EC50 (CCRF-SB): 1.9 µM; EC50 [3]: 12 µM; EC50 (SK-MEL-28 [4]): 10 µM; EC50 [5]: 11 µM; EC50 (MCF7): 12 µM; EC50 (WIL2-NS): 2.8 µM; EC50 (MRC5): 14 µM |
| CCOC(=O)C(=Cc1c(-c2ccccc2)[nH]c2ccccc12)C(=O)OCC | 3.8 | 10.1 | 12.7 | 3.4 | 4.1 | 5.8 | 4.9 | 5.6 | 3.4 | 7 | 3.8 | 7.7 | 4.6 | 2.9 | 5.7 | 6.8 | 16.9 | – |
| COC(=O)/C(=C\c1c(-c2ccccc2)[nH]c2ccccc12)S(C)(=O)=O | 3.5 | 8.8 | 7.4 | 3.1 | 6.3 | 2.4 | 4.4 | 2.9 | 0.671 | 2.3 | 3.5 | 6 | 3.6 | 8 | 1.7 | 4.3 | 6.6 | – |
| COc1ccc2[nH]c(-c3ccccc3)c(C=C(C#N)C#N)c2c1 | 3.6 | 6.1 | 7.4 | 4.6 | 7.7 | 3.8 | 2.1 | 3.6 | 0.607 | 2.8 | 2.4 | 4.4 | 3.1 | 4.1 | 8.4 | 8.3 | 2 | – |
